VIM-2 inhibitor: blocks Pseudomonas aeruginosa VIM-2 metallo-beta-lactamase; purified VIM-2, nitrocefin hydrolysis, epi-absorbance fluorescence; inhibition, % at 5.6 µM; 290,000 tested, 0.89% active; AID 1527;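 active means inhibition above the mean of all tested compounds plus 3 SD, cutoff set per screening run, cut at about 7.5% in these data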;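 further: red hydrolysis product quenches plate fluorescence so inhibitors raise well fluorescence; 0% = enzyme with DMSO and 100% = DMSO without enzyme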
NS3 helicase inh: inhibitors of Hepatitis C virus NS3 helicase. NS3 helicase DNA unwinding, Cy5 molecular beacon fluorescence. inhibition, % at 10.9 µM. 290,000 tested, 0.56% active. AID 1800;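 active means inhibition above the mean of all tested compounds plus 3 SD, set per campaign, cut at about 35% in these data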;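 further: 0% = DMSO wells and 100% = thioflavine S control wells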
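Test system: hepatitis C virus NS3 helicase domain fragment enzyme. Also added: annealed dual-labelled DNA beacon duplex, ATP-started. Timing: 60 min unwinding reaction at 25 °C after ATP addition. Technique: Cy5 fluorescence. Measure: % inhibition of unwinding.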
IMP-1 inhibitor: blocks Pseudomonas aeruginosa IMP-1 metallo-beta-lactamase; AID 1556; purified IMP-1, nitrocefin hydrolysis, epi-absorbance fluorescence; 290,000 tested, 0.45% active; inhibition, % at 5.6 µM;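 active means inhibition above the mean plus 3 SD of all compounds in the same screening run, cut at about 4.5% in these data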;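 further: 0% = IMP-1 with DMSO and 100% = DMSO wells lacking enzyme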
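Material – recombinant IMP-1 enzyme, purified · Amount – IMP-1 0.2 nM before substrate addition · Medium – HEPES buffer pH 7.1 with ZnSO4 and Brij 35 · Timing – 25 °C, 15 min preincubation, 25 min reaction · Measured by – plate fluorescence quenching by hydrolysis product, ex 480/em 530 nm · Read-out – percent enzyme inhibition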
DNA FID counter: counter-screen for HCV NS3 helicase inhibitors: DNA intercalator displacement | DNA fluorescent intercalator displacement, fluorescence | 290,000 tested, 0.17% active | AID 1845 | inhibition, % at 7.9 µM; in the data active means inhibition above about 37%;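 further: 0% = vehicle and 100% = reference compound; higher means more ethidium bromide displaced from hairpin DNA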
Starred values were filed as active, the others as inactive. Most compounds without a hit are left out; they make up all but 1.9% or so of the library.

SMILES	VIM-2 inhibitor	NS3 helicase inh	IMP-1 inhibitor	DNA FID counter
CN(C)CCCCOc1ccc(Br)cc1Cl	1.5	4.3	24.5*	24.5
CNC(=O)c1cc(S(=O)(=O)N2CC(C)OC(C)C2)ccc1N1CCCCC1 (configuration not stated)	-2.4	13.7	0.0	-24.1
O=C(CCN1C(=O)C2C3CCC(C3)C2C1=O)Nc1cccc(Cl)c1 (configuration not stated)	2.6	20.9	5.9*	-7.3
Cc1nn(Cc2ccc(C(=O)N3CCN(C(=O)c4ccco4)CC3)o2)c(C)c1[N+](=O)[O-]	-3.9	1.8	-0.9	-24.7
Cc1ccc(C(=O)N/C(=C\c2ccco2)C(=O)NCCCn2ccnc2)cc1C	2.6	-7.8	9.7*	-1.6
CC1CCCCN1CC(O)COCc1ccccc1 (configuration not stated)	2.8	23.6	1.1	6.9
Cc1c2c(n3c(nc4ccccc43)c1C#N)N(Cc1cccnc1)CC2	9.6*	-2.9	-1.8	-5.1
Cc1cccc(C)c1NC(=O)CS(=O)CC(=O)Nc1ccc(N2CCOCC2)cc1 (configuration not stated)	0.0	4.0	-1.3	-11.3
COc1cc(/C=N/NC(=O)c2cncc(Br)c2)ccc1OC(=O)c1ccc2c(c1)OCO2	0.1	-6.3	46.3*	-2.0
COc1ccc2cc1Oc1ccc(cc1)CC1c3c(cc(OC)c4c3Oc3cc5c(cc3O4)CCNC5C2)CCN1C (configuration not stated)	5.8	-79.9	4.6*	80.9*
CCN(CC)CCOC(=O)c1ccc(NC(=O)CCCN2C(=O)/C(=C/c3cccs3)SC2=S)cc1	3.0	-33.8	0.1	44.0*
Cc1ccccc1NC(=O)CSc1cn[nH]n1	-0.9	5.0	-2.2	-3.4
CCOc1cc(CNCc2ccccc2)ccc1OCc1ccc(Cl)cc1	-1.6	-75.6	1.2	45.8*
Cc1cc(N2CCN(c3ccccc3)CC2)n2nnnc2n1	-4.2	-1.1	-2.8	-5.0
Nc1nc(Cl)nc2c1ncn2[C@@H]1O[C@H](CO)[C@@H](O)[C@H]1O	-1.0	0.7	-3.3	-5.1
Cc1c(Cc2ccccc2)c(NCCCO)n2c(nc3ccccc32)c1C#N	2.0	-10.6	-2.4	-30.0
O=C(NN1C(=O)/C(=C/C=C/c2ccccc2)SC1=S)c1ccncc1	-2.7	25.6	-1.5	-14.8
CCOC(=O)C1CCN(Cc2cc(Cl)c3ccccc3c2O)CC1	-1.3	19.8	1.4	-8.7
O=c1c(Cl)c(O)c2cccc3c4ccccc4n1c23	9.4*	5.0	0.1	-3.8
CC(CC1C(C#N)=C(N)SC(N)=C1C#N)c1ccccc1 (configuration not stated)	-1.9	8.5	5.1*	0.1
O=C1CSC(=S)N1/N=C/c1ccc2c(c1)OCCO2	-1.1	21.1	1.6	-4.5
O=C(O)c1cc(-n2nnnc2SCc2ccccc2F)ccc1Cl	10.4*	11.6	-2.0	-11.9
Cc1ccc2ccc3cccnc3c2n1	9.5*	5.0	-26.6	-4.8
O=C(NCc1ccccc1)/C(=C\c1ccccc1)NC(=O)c1ccco1	-4.3	6.1	-1.9	-5.8
CCCN1CCN(CCCNC(=O)c2cc3c(=O)[nH]c4ccccc4c3s2)CC1	10.2*	-1.3	-1.6	11.6
SMILES	VIM-2 inhibitor	NS3 helicase inh	IMP-1 inhibitor	DNA FID counter
CC1=C(C#N)C(/C=N/OCc2ccc(Cl)cc2)CC(=O)N1 (configuration not stated)	8.8*	1.9	-2.2	0.5
CN(c1ncc(C(F)(F)F)cc1Cl)N1C(=O)c2cccc([N+](=O)[O-])c2C1=O	-3.7	0.0	36.5*	6.7
CCC1CCCCN1CC(O)Cn1c2ccccc2n2c(=O)cc(C)c(C#N)c12 (configuration not stated)	3.5	2.6	-0.3	9.0
Cn1c2ccccc2c(=O)c2ccc(C#Cc3ccccn3)cc21	10.3*	4.1	1.4	-6.7
COc1ccc(/C=N/Nc2ccc([N+](=O)[O-])cc2)cc1Cn1cc([N+](=O)[O-])cn1	-1.0	10.9	4.6*	7.7
Cc1c(C)c2ccc(OCC(=O)NCCN3CCOCC3)c(C)c2oc1=O	11.4*	9.8	0.1	10.2
COc1ccc(/C=C2\C(=O)N(c3c(Cl)cc(Cl)cc3Cl)N=C2NC(=O)c2cccc([N+](=O)[O-])c2)cc1	-2.7	15.7	-1.5	-5.9
Cc1nc(SCC(=O)c2ccccc2)c(C#N)c(-c2ccco2)c1C(=O)NCc1ccco1	6.4	33.2	5.0*	-3.1
O=c1[nH]c(C(Cl)Cl)nc2sc3c(c12)CCN(Cc1ccccc1)C3	3.3	-2.8	11.4*	1.0
O=S(=O)(NCc1ccccn1)c1ccc(Cl)s1	-1.4	11.6	-1.9	-2.2
Cc1cc(=O)oc2cc(OCC(=O)NCCCN3CCOCC3)ccc12	3.0	-6.0	-0.4	-3.0
COC(=O)c1cccnc1NC(=S)NNC(=O)c1ccccc1	-6.0	3.8	11.2*	1.2
CCOC(=O)C1=C(O)/C(=C/c2ccc(-c3ccccc3C(=O)O)o2)SC1=Nc1ccc(OC)cc1	11.3*	17.2	-4.4	-16.9
Cc1ccc2cc(CN(CC3CCCO3)C(=O)c3cccs3)c(=O)[nH]c2c1 (configuration not stated)	-1.5	-3.9	0.4	-30.7
O=C1NN=C(CSc2n[nH]c(=S)s2)CS1	-1.4	1.2	-0.1	11.9
CN(Cc1ccccc1)C(=O)C1CCN(S(=O)(=O)c2cccc3nsnc23)CC1	-1.2	9.6	-0.5	-39.2
O=[N+]([O-])c1ccc(/C=N\NS(=O)(=O)c2ccc(F)cc2)o1	-1.7	2.9	-1.5	1.8
CC(C)n1cc(CN2CCCC(CNS(=O)(=O)c3cccc4cccnc34)C2)cn1 (configuration not stated)	-0.1	11.5	0.8	8.8
CC(C)CC1=C/C(=C/c2ccc(-c3ccccc3)o2)C(=O)O1	-2.8	29.5	4.9*	-18.7
COc1ccc2cc([C@H](C)C(=O)N(C)Cc3ccccc3N3CCCC3)ccc2c1	7.8*	-11.9	-0.5	-31.7
O=C(CN1C(=O)/C(=C/c2ccco2)SC1=S)Nc1ccc(C(=O)O)c(O)c1	-2.0	27.3	7.2*	25.8
O=C(C[n+]1cc(-c2ccccc2)n2c1CCC2)Nc1nc(-c2ccccc2)cs1	-0.9	-62.3	-4.9	38.3*
COc1cc(-c2ccc3c(=O)c4ccccc4n(C)c3c2)cc(OC)c1OC	11.7*	-11.5	-0.7	-26.7
CC(=O)Nc1cc(C)nn1-c1nc(C)cc(C)n1	9.3*	4.4	-0.3	-6.9
O=C(COc1ccc2c3c(c(=O)oc2c1)CCCC3)NCCN1CCOCC1	12.1*	3.4	-2.3	-8.1
O=c1[nH]c(=O)n(C2OC(CO)C(O)C2O)cc1Br (configuration not stated)	-0.1	8.4	-5.1	-12.5
Fc1ccc2[nH]c3c(c2c1)CN(C(=S)NCc1ccccc1)CC3	-0.9	-5.9	-0.2	10.6
CCOC(=O)C1CCN(c2cc3c(cc2NC(=O)c2ccccc2Cl)n(C)c(=O)n3C)CC1	-2.5	-6.8	-1.3	-46.4
CN(CCO)c1cnccn1	-4.3	-5.8	-0.5	1.6
O=C1NC(c2ccc(Br)cc2)Oc2ccccc21 (configuration not stated)	-3.0	-1.3	-2.9	-11.3
